ChEMBL document CHEMBL1641453, “Synthesis and evaluation of β-carboline derivatives as potential monoamine oxidase inhibitors” (Bioorg Med Chem, 2011)

Legend:
[1] = biological target: T1, Amine oxidase [flavin-containing] A (Homo sapiens, UniProt P21397); assay: Inhibition of human recombinant MAO-A expressed in baculovirus-infected insect cells after 1 hr by two-step bioluminescent assay
T1 sequence (P21397 whole entry): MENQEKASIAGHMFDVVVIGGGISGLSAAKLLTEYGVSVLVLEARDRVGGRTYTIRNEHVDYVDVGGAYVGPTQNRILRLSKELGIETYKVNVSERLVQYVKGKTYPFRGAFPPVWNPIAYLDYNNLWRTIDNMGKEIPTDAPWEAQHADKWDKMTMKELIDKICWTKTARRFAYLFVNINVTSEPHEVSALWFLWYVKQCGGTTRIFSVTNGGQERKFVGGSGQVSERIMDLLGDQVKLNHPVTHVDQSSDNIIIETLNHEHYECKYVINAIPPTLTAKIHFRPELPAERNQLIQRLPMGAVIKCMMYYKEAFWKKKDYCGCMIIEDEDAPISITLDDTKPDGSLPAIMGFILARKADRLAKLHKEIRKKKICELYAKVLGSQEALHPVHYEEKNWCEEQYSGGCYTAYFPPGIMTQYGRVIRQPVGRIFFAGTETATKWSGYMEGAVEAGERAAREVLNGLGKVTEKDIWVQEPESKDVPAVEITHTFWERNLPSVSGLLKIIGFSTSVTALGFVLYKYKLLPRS

[2] = biological target: T2, Amine oxidase [flavin-containing] B (Homo sapiens, UniProt P27338); assay: (§1) Inhibition of human recombinant MAO-B expressed in baculovirus-infected insect cells at 1 uM after 1 hr by two-step bioluminescent assay; conditions: 1 h, 1 µM
T2 sequence (P27338 whole entry): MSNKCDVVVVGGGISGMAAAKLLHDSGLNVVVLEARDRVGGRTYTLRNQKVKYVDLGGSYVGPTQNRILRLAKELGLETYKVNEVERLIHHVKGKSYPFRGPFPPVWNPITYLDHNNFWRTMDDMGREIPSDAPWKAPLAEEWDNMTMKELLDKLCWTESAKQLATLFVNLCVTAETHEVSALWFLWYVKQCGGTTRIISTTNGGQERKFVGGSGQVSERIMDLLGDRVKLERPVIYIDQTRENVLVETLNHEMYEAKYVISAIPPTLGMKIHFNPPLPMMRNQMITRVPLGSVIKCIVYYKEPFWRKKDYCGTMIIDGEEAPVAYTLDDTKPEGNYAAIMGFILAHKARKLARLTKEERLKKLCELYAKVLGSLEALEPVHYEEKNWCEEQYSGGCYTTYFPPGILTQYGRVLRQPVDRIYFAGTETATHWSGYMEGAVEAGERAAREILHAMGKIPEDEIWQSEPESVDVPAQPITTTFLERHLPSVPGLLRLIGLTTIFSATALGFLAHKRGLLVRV
Summary of the method: (§2)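 Recombinant human MAO-B from baculovirus-infected insect cell microsomes (0.5 U/mg final) preincubated 2 min 30 s with compound, then luminogenic substrate at 15 µM final, 1 h at 37 °C. Luciferin detection reagent stops the reaction and luminescence is read after 20 min. Hepes 100 mM pH 7.5, 5% glycerol, 12.5% DMSO. Tested in triplicate; % inhibition from signal relative to no-compound control.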

[3] = biological target: T2, Amine oxidase [flavin-containing] B; assay: Inhibition of human recombinant MAO-B expressed in baculovirus-infected insect cells after 1 hr by two-step bioluminescent assay
Summary of the method: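 Recombinant human MAO-B microsomes from baculovirus-infected insect cells, 0.5 U/mg final. Enzyme preincubated with compound 2 min 30 s at 37 °C, then luminogenic luciferin-derivative substrate added (15 µM final). Luciferin detection reagent stops the reaction; luminescence read 20 min later. Buffer 100 mM Hepes pH 7.5 with 5% glycerol, DMSO 12.5% final. Screened at 10 and 1 µM in triplicate; IC50 from sigmoidal fit.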

[4] = biological target: T3, MAO-B (amine oxidase [flavin-containing] B) (Homo sapiens, UniProt P27338); assay: as §1; summary of the method: as §2
T3 sequence (P27338 whole entry): T2 sequence (P27338 whole entry)

C=CCOc1ccc2c(c1)[nH]c1c(C)nccc12
Ki [1]: 5 nM | inhibition (INH) [2]: Not Active

COc1ccc2c(c1)[nH]c1c(C)nccc12 [HARMINE]
Ki [3]: 121000 nM

Cc1nccc2c1[nH]c1cc(OCc3ccccn3)ccc12
Ki [1]: 500 nM | inhibition (INH) [2]: Not Active

Cc1nccc2c1[nH]c1cc(OCc3ccncc3)ccc12
Ki [1]: 35.4 nM | inhibition (INH) [2]: Not Active

Cc1nccc2c1[nH]c1cc(OCC(C)C)ccc12
Ki [1]: 3.9 nM | inhibition at 1 h, 1 µM [4]: 14%

Cc1nccc2c1[nH]c1cc(OCC3CCCCC3)ccc12
Ki [1]: 4.3 nM | Ki [3]: 222 nM

Cc1nccc2c1[nH]c1cc(OCc3ccccc3)ccc12
Ki [1]: 12.6 nM | inhibition at 1 h, 1 µM [4]: 42%

Cc1nccc2c1[nH]c1cc(OCCCN(C)C)ccc12
Ki [1]: 684 nM | inhibition (INH) [2]: Not Active

Cc1nccc2c1[nH]c1cc(OCc3ccc4ccccc4c3)ccc12
Ki [1]: 100 nM | inhibition (INH) [2]: Not Active

Cc1nccc2c1[nH]c1cc(OCCN3CCOCC3)ccc12
Ki [1]: 256 nM | inhibition (INH) [2]: Not Active

Cc1nccc2c1[nH]c1cc(OCCc3ccccc3)ccc12
Ki [1]: 5 nM | inhibition at 1 h, 1 µM [4]: 39%

COCCOc1ccc2c(c1)[nH]c1c(C)nccc12
Ki [1]: 29.5 nM | inhibition (INH) [2]: Not Active

Cc1nccc2c1[nH]c1cc(OCCCC(F)(F)F)ccc12
Ki [1]: 3.6 nM | inhibition at 1 h, 1 µM [4]: 24%

Cc1nccc2c1[nH]c1cc(OCCO)ccc12
Ki [1]: 28.4 nM | inhibition (INH) [2]: Not Active

Cc1nccc2c1[nH]c1cc(OCc3cccnc3)ccc12
Ki [1]: 24.9 nM | inhibition (INH) [2]: Not Active

Cc1nccc2c1[nH]c1cc(OCCN(C)C)ccc12
Ki [1]: 1020 nM | inhibition (INH) [2]: Not Active
